# Legend:
# 2D HepaRG cells [1] = assay: CometChip assay; assay type: cell-based, human; details: 24-h exposure; for Fold increase of DNA damage over the vehicle control: at the maximum concentration shown in the table
# 3D HepaRG spheroids [2] = assay: CometChip assay; assay type: cell-based, human; details: for Outcome, CometChip assay / Fold increase of DNA damage over the vehicle control: 24-h exposure; for Fold increase of DNA damage over the vehicle control: at the maximum concentration shown in the table; for BMC50 estimate for DNA strand breakage, rank among the eight nitrosamines: PROAST exponential model
# [3] = system: CYP2A6-expressing TK6 cells; details: ref Li et al. 2022; cited from earlier work
# 3D HepaRG spheroids [4] = assay: HT flow-cytometry-based MN assay in 3D HepaRG spheroids; assay type: cell-based, human; details: for Fold increase of MN formation over the vehicle control: at the maximum concentration shown in the table
# 2D HepaRG cells [5] = assay: HT flow-cytometry-based MN assay in 2D HepaRG cells; assay type: cell-based, human; details: for Fold increase of MN formation over the vehicle control: at the maximum concentration shown in the table
# [6] = ref European Chemicals Agency (ECHA) Classification and Labelling Inventory; cited from earlier work
# rat [7] = details: ref Ambient water quality criteria for nitrosamines, US Environmental Protection Agency; cited from earlier work
# rat [8] = details: ref Lhasa Carcinogenicity Database; cited from earlier work
# [9] = ref IARC Monographs, Volumes 1–133; IARC 1978; cited from earlier work
# [10] = system: animal species, including frog, rodent, rabbit, and monkey; details: ref Bogovski and Bogovski 1981; cited from earlier work
# 3D HepaRG spheroids [11] = assay: MultiFlow DNA damage assay; assay type: cell-based, human; details: 3D HepaRG cultures, PROAST exponential model
# Procedure, shortened: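 Spheroids were exposed for 24 h in differentiation medium containing 100 ng/ml hEGF, then kept 5 days in the same medium without test compound. They were dissociated with Accutase and stained 1 h at room temperature for γH2A.X, phospho-H3 and P53, then analysed by flow cytometry. Responses are median-fluorescence fold-changes versus vehicle. BMC50 (50% increase over vehicle; 90% CI) came from exponential-model benchmark analysis with compound as covariate.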
# 3D HepaRG spheroids [12] = assay: ATP assay; assay type: cell-based, human; details: 24-h exposure, at concentrations up to 10 mM
# Procedure, shortened: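 Differentiated HepaRG cells (passages 16–19) were seeded at 5 × 10^3 cells per spheroid in ultra-low-attachment plates. On Day 10, 7–8 spheroids were pooled per well and exposed for 24 h at 37 °C in 5% CO2, with final DMSO ≤1%. ATP was measured with the CellTiter-Glo 3D kit as % of vehicle control, from at least three independent experiments.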
# Sprague–Dawley rats = details: treated 5 days each week with 1.8 or 12 mg NDIPA for 50 or 40 weeks; ref Lijinsky and Taylor 1979; cited from earlier work
# 2D HepaRG cells [13] = assay: ATP assay; assay type: cell-based, human; details: 24-h exposure, at concentrations up to 10 mM
# Procedure, shortened: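 Differentiated HepaRG cells (passages 16–19) replated at 5 × 10^4 cells/well as 2D monolayers and treated 3 days after seeding. Exposure was 24 h at 37 °C in 5% CO2 in differentiation medium, with final DMSO ≤1%. Viability was read by CellTiter-Glo luminescence as %ATP relative to vehicle control, from at least three independent experiments.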
# [14] = system: wild-type TK6 cells or TK6 cells transduced with human CYP1A1, 2A6, 2E1, or 3A4 genes; details: ref Li et al. 2022; cited from earlier work
# Namalva cells = details: human Burkitt lymphoblastoid cell line, ref Janzowski et al. 1989; cited from earlier work
structure (smiles),measurement,setting,value
"CN(N=O)c1ccccc1 [NMPA, N-nitrosomethylphenylamine]","Outcome, CometChip assay",2D HepaRG cells [1],"− (The ratio ≤ 1.5-fold (p ≥ 0.05 vs. vehicle control, green color))"
same,"Outcome, CometChip assay",3D HepaRG spheroids [2],+ + (2 ≤ ratio < 5)
same,Micronucleus (MN) formation,[3],induced
same,Phosphorylation of histone H2A.X (γH2A.X),[3],increased
same,"Outcome, MN assay",3D HepaRG spheroids [4],+ + (2 ≤ ratio < 5)
same,"Outcome, MN assay",2D HepaRG cells [5],"− (The ratio ≤ 1.5-fold (p ≥ 0.05 vs. vehicle control, green color))"
same,ECHA classification,[6],Carc.2
same,Oral rat LD50,rat [7],280 mg/kg
"O=NN1CCN(C2CCCC2)CC1 [CPNP, N-cyclopentyl-4-nitrosopiperazine]","Outcome, CometChip assay",2D HepaRG cells [1],"− (The ratio ≤ 1.5-fold (p ≥ 0.05 vs. vehicle control, green color))"
same,Fold increase of DNA damage over the vehicle control,2D HepaRG cells [1],0.9 fold
same,"Outcome, CometChip assay",3D HepaRG spheroids [2],+ + (2 ≤ ratio < 5)
same,Fold increase of DNA damage over the vehicle control,3D HepaRG spheroids [2],2.3 fold
same,MN response (in words),3D HepaRG spheroids [4],negative
same,"Outcome, MN assay",3D HepaRG spheroids [4],"− (The ratio ≤ 1.5-fold (p ≥ 0.05 vs. vehicle control, green color))"
same,Fold increase of MN formation over the vehicle control,3D HepaRG spheroids [4],1.4 fold
same,MN response (in words),2D HepaRG cells [5],negative
same,"Outcome, MN assay",2D HepaRG cells [5],"− (The ratio ≤ 1.5-fold (p ≥ 0.05 vs. vehicle control, green color))"
same,Fold increase of MN formation over the vehicle control,2D HepaRG cells [5],1.4 fold
same,ECHA classification,[6],Carc.1B
"CCN(CC)N=O [NDEA, N-nitrosodiethylamine]",Gold TD50 in rat,rat [8],0.0265 mg/kg/day
same,"Outcome, CometChip assay",2D HepaRG cells [1],+ + (2 ≤ ratio < 5)
same,Fold increase of DNA damage over the vehicle control,2D HepaRG cells [1],2.3 fold
same,"Outcome, CometChip assay",3D HepaRG spheroids [2],+ + (2 ≤ ratio < 5)
same,Fold increase of DNA damage over the vehicle control,3D HepaRG spheroids [2],2.6 fold
same,Micronucleus (MN) formation,[3],induced
same,Phosphorylation of histone H2A.X (γH2A.X),[3],increased
same,"Outcome, MN assay",3D HepaRG spheroids [4],+ + (2 ≤ ratio < 5)
same,Fold increase of MN formation over the vehicle control,3D HepaRG spheroids [4],2.2 fold
same,"Outcome, MN assay",2D HepaRG cells [5],+ (1.5 ≤ ratio < 2)
same,Fold increase of MN formation over the vehicle control,2D HepaRG cells [5],1.7 fold
same,ECHA classification,[6],Carc.1A/1B; Muta.2
same,Oral rat LD50,rat [7],280 mg/kg
same,IARC group,[9],2A
same,Number of different animal species in which tumors were induced,[10],26
"CC(C)N(N=O)C(C)C [NDIPA, N-nitrosodiisopropylamine]","Outcome, CometChip assay",2D HepaRG cells [1],"− (The ratio ≤ 1.5-fold (p ≥ 0.05 vs. vehicle control, green color))"
same,Fold increase of DNA damage over the vehicle control,2D HepaRG cells [1],1.1 fold
same,"Outcome, CometChip assay",3D HepaRG spheroids [2],+ (1.5 ≤ ratio < 2)
same,Fold increase of DNA damage over the vehicle control,3D HepaRG spheroids [2],1.8 fold
same,"BMC50 estimate for DNA strand breakage, rank among the eight nitrosamines",3D HepaRG spheroids [2],highest
same,Phosphorylation of histone H2A.X (γH2A.X),[3],increased
same,MN response (in words),3D HepaRG spheroids [4],negative
same,"Outcome, MN assay",3D HepaRG spheroids [4],"− (The ratio ≤ 1.5-fold (p ≥ 0.05 vs. vehicle control, green color))"
same,Fold increase of MN formation over the vehicle control,3D HepaRG spheroids [4],1.2 fold
same,"BMC50 value for γH2A.X responses, rank among the eight nitrosamines",3D HepaRG spheroids [11],highest
same,MN response (in words),2D HepaRG cells [5],negative
same,"Outcome, MN assay",2D HepaRG cells [5],"− (The ratio ≤ 1.5-fold (p ≥ 0.05 vs. vehicle control, green color))"
same,Fold increase of MN formation over the vehicle control,2D HepaRG cells [5],1.1 fold
same,Cytotoxicity (ATP assay),3D HepaRG spheroids [12],less than 30%
same,Carcinogenicity in Sprague–Dawley rats (in words),Sprague–Dawley rats,weak carcinogen
same,ECHA classification,[6],Carc.1B; Muta.1B
same,Oral rat LD50,rat [7],850 mg/kg
same,Cytotoxicity (ATP assay),2D HepaRG cells [13],less than 30%
"CCCCN(CCCC)N=O [NDBA, N-nitrosodibutylamine]",Gold TD50 in rat,rat [8],0.691 mg/kg/day
same,"Outcome, CometChip assay",2D HepaRG cells [1],+ + (2 ≤ ratio < 5)
same,Fold increase of DNA damage over the vehicle control,2D HepaRG cells [1],2.4 fold
same,"Outcome, CometChip assay",3D HepaRG spheroids [2],+ + (2 ≤ ratio < 5)
same,Fold increase of DNA damage over the vehicle control,3D HepaRG spheroids [2],2.8 fold
same,Phosphorylation of histone H2A.X (γH2A.X),[3],increased
same,"Outcome, MN assay",3D HepaRG spheroids [4],+ + (2 ≤ ratio < 5)
same,Fold increase of MN formation over the vehicle control,3D HepaRG spheroids [4],2.3 fold
same,"BMC50 value for γH2A.X responses, rank among the eight nitrosamines",3D HepaRG spheroids [11],lowest
same,"Outcome, MN assay",2D HepaRG cells [5],+ (1.5 ≤ ratio < 2)
same,Fold increase of MN formation over the vehicle control,2D HepaRG cells [5],1.5 fold
same,MN frequency,[14],didn’t increase
same,ECHA classification,[6],Carc.2
same,Oral rat LD50,rat [7],1200 mg/kg
same,IARC group,[9],2B
same,Lowest concentration increasing MN formation,Namalva cells,10 µM
same,Lowest concentration increasing sister chromatid exchanges,Namalva cells,1 µM
"CN(CCCC(=O)O)N=O [NMBA, N-nitroso-N-methyl-4-aminobutyric acid]",Gold TD50 in rat,rat [8],0.982 mg/kg/day
same,"Outcome, CometChip assay",2D HepaRG cells [1],"− (The ratio ≤ 1.5-fold (p ≥ 0.05 vs. vehicle control, green color))"
same,Fold increase of DNA damage over the vehicle control,2D HepaRG cells [1],1.0 fold
same,"Outcome, CometChip assay",3D HepaRG spheroids [2],+ + (2 ≤ ratio < 5)
same,Fold increase of DNA damage over the vehicle control,3D HepaRG spheroids [2],2.3 fold
same,Micronucleus (MN) formation,[3],induced
same,Phosphorylation of histone H2A.X (γH2A.X),[3],increased
same,"Outcome, MN assay",3D HepaRG spheroids [4],+ (1.5 ≤ ratio < 2)
same,Fold increase of MN formation over the vehicle control,3D HepaRG spheroids [4],1.8 fold
same,"Outcome, MN assay",2D HepaRG cells [5],"− (The ratio ≤ 1.5-fold (p ≥ 0.05 vs. vehicle control, green color))"
same,Fold increase of MN formation over the vehicle control,2D HepaRG cells [5],1.4 fold
same,ECHA classification,[6],Carc.2
"CCN(N=O)C(C)C [NEIPA, N-nitrosoethylisopropylamine]","Outcome, CometChip assay",2D HepaRG cells [1],"− (The ratio ≤ 1.5-fold (p ≥ 0.05 vs. vehicle control, green color))"
same,Fold increase of DNA damage over the vehicle control,2D HepaRG cells [1],1.5 fold
same,"Outcome, CometChip assay",3D HepaRG spheroids [2],+ + (2 ≤ ratio < 5)
same,Fold increase of DNA damage over the vehicle control,3D HepaRG spheroids [2],2.4 fold
same,Micronucleus (MN) formation,[3],induced
same,Phosphorylation of histone H2A.X (γH2A.X),[3],increased
same,MN response (in words),3D HepaRG spheroids [4],negative
same,"Outcome, MN assay",3D HepaRG spheroids [4],"− (The ratio ≤ 1.5-fold (p ≥ 0.05 vs. vehicle control, green color))"
same,Fold increase of MN formation over the vehicle control,3D HepaRG spheroids [4],1.3 fold
same,MN response (in words),2D HepaRG cells [5],negative
same,"Outcome, MN assay",2D HepaRG cells [5],"− (The ratio ≤ 1.5-fold (p ≥ 0.05 vs. vehicle control, green color))"
same,Fold increase of MN formation over the vehicle control,2D HepaRG cells [5],1.1 fold
same,Cytotoxicity (ATP assay),3D HepaRG spheroids [12],less than 30%
same,ECHA classification,[6],Carc.1B
same,Oral rat LD50,rat [7],1100 mg/kg
same,Cytotoxicity (ATP assay),2D HepaRG cells [13],less than 30%
"CN(C)N=O [NDMA, N-nitrosodimethylamine]","Outcome, CometChip assay",2D HepaRG cells [1],+ + (2 ≤ ratio < 5)
same,"Outcome, CometChip assay",3D HepaRG spheroids [2],"+ + + (ratio ≥ 5 (p < 0.05, red color))"
same,"BMC50 estimate for DNA strand breakage, rank among the eight nitrosamines",3D HepaRG spheroids [2],lowest
same,"Outcome, MN assay",3D HepaRG spheroids [4],+ + (2 ≤ ratio < 5)
same,"BMC50 estimate for %MN, rank among the five positive responses",3D HepaRG spheroids [4]; PROAST exponential model,lowest
same,"Outcome, MN assay",2D HepaRG cells [5],+ + (2 ≤ ratio < 5)
same,ECHA classification,[6],Carc.1B
same,Oral rat LD50,rat [7],40 mg/kg
same,IARC group,[9],2A
same,Number of different animal species in which tumors were induced,[10],16
